The results in this text go back to ChEMBL document CHEMBL4177758, “Rational Drug Design of Topically Administered Caspase 1 Inhibitors for the Treatment of Inflammatory Acne” (J Med Chem, 2018).

Converted amounts (≈) assume the structure as drawn.

The nature of data set [1]: Lipophilicity, log D of the compound at pH 6.5 by chromatographic method. The data set is classed as physicochemical. The settings on record: buffer. The gist of the method: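 Chromatographic lipophilicity at pH 6.5, converted to ChromLogD = CHI × 0.0857 − 2.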
Data set [2] can be described thus: Aqueous solubility of the compound in pH 7.4 buffered water after 24 hrs. The data set is classed as physicochemical. A digest of the protocol: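 Semi-thermodynamic protocol: a mixture made from a 10 mM DMSO stock is diluted into pH 7.4 buffered water and stirred 24 h before the concentration is measured.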
The target of data set [3] is T1, Caspase-1 (Homo sapiens, UniProt P29466).
T1 sequence (P29466 whole entry): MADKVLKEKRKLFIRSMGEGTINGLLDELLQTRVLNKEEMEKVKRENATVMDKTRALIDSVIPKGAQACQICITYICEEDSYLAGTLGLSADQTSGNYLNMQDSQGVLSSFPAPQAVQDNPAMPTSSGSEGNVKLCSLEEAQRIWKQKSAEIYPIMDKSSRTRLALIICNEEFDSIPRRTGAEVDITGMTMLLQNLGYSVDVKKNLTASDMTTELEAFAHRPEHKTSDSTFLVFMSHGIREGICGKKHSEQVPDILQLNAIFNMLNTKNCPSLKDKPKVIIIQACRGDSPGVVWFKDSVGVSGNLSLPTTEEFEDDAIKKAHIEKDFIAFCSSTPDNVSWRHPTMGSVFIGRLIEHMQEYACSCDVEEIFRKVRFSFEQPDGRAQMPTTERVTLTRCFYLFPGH
The data set is described as follows: Inhibition of caspase-1 in human THP1 cells assessed as decrease in LPS-induced IL-1beta secretion after overnight incubation by sandwich immunoassay. The class given is cell-based.

Data set [4] is described as follows: Chemical stability in 96% ethanol assessed as parent compound recovery at 23 degC after 84 days. The data set is classed as physicochemical. Conditions: read-out: Drug recovery. The gist of the method:
(§1)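 Compounds bearing the aspartyl aldehyde warhead are held in 96% ethanol at 23 °C and assayed as percent of parent compound recovered. Readings taken after 4 weeks are projected to 12 weeks with best-fit kinetic-order equations. Tautomers and potential stereoisomers are counted as parent.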

Data set [5] is described as follows: Intrinsic clearance in human epidermal keratinocyte S9 fraction assessed per mg of protein. The class given is ADME.
A short description of data set [6]: Phototoxicity in NHEK assessed as decrease in cell viability after 24 hrs in presence of UV light by neutral red uptake assay. The settings on record: human. A digest of the protocol: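 Keratinocyte neutral red uptake assay adapted from the OECD 432 3T3 NRU test. Cells are irradiated with a simulated daily UV dose of 6 J/cm², and viability is read after 24 h exposure to compound.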

Data set [7] has as its target T1, Caspase-1. Nature of the data set: Inhibition of human recombinant caspase-1 using AC-WEHD-AMC as substrate at Km after 20 mins by fluorescence assay. Conditions: read-out: IC50.
The nature of data set [8]: Chemical stability in 96% ethanol assessed as parent compound recovery at 23 degC after 3 months. The class given is physicochemical. The settings on record: read-out: Drug recovery. The gist of the method: as §1
A further data set concerns the target T2, Caspase-3 (Homo sapiens, UniProt P42574).
T2 sequence (P42574 whole entry): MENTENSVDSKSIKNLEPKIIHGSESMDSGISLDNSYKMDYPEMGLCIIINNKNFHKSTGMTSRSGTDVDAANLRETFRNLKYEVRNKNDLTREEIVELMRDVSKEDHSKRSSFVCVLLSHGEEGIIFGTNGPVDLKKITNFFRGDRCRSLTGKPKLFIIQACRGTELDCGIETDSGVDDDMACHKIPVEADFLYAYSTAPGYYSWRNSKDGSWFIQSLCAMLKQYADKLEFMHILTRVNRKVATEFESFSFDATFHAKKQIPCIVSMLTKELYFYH
The data set is described as follows: Inhibition of human recombinant caspase-3 using Ac-DEVD-AMC as substrate at Km after 20 mins by fluorescence assay. The gist of the method:
(§2)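 Human recombinant caspases in pH 7.4 HEPES buffer (100 mM NaCl, 0.1% CHAPS, 1 mM EDTA, 10% glycerol, 10 mM DTT), each with its own AMC substrate at a final concentration equal to its Km. Compounds tested at 10 000–0.04 nM in 1% DMSO. Enzyme level is set to convert under 20% of substrate in 20 min, or 2 h depending on activity, at room temperature. AMC read at 340/450 nm; IC50 from a four-parameter logistic fit.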

The target in the next data set is T3, Caspase-5 (Homo sapiens, UniProt P51878).
T3 sequence (P51878 whole entry): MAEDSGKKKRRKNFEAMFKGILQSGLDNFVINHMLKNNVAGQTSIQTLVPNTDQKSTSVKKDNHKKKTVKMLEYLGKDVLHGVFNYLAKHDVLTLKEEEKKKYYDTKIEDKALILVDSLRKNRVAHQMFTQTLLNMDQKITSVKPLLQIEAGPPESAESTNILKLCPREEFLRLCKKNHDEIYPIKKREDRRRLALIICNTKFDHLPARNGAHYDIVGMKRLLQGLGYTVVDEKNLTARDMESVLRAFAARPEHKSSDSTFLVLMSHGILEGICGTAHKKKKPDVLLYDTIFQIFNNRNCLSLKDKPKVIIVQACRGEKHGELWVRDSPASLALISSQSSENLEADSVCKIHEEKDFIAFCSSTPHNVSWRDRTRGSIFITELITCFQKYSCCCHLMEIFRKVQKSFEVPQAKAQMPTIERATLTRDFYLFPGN
Nature of the data set: Inhibition of human recombinant caspase-5 using AC-WEHD-AMC as substrate at Km after 20 mins by fluorescence assay. A digest of the protocol:
as §2

The target in a further data set is T4, Caspase-6 (Homo sapiens, UniProt P55212).
T4 sequence (P55212 whole entry): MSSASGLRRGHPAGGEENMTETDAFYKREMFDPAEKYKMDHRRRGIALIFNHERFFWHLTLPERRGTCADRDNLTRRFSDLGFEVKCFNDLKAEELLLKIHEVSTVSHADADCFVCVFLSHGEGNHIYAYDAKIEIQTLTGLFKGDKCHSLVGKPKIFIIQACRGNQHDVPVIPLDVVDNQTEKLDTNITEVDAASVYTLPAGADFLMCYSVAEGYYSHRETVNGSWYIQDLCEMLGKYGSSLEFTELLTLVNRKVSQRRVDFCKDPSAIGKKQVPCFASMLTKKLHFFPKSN
The data set is described as follows: Inhibition of human recombinant caspase-6 using Ac-VEID-AMC as substrate at Km after 20 mins by fluorescence assay. The gist of the method: as §2

The next data set has as its target T5, Caspase-7 (Homo sapiens, UniProt P55210).
T5 sequence (P55210 whole entry): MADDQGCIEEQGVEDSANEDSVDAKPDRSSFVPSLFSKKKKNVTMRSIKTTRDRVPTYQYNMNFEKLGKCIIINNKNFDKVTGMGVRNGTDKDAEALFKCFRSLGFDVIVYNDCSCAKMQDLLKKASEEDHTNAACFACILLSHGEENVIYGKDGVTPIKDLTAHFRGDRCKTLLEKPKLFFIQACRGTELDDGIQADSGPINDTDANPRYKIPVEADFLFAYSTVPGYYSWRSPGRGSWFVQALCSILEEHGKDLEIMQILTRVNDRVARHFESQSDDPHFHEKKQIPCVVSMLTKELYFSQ
The data set is described as follows: Inhibition of human recombinant caspase-7 using Ac-DEVD-AMC as substrate at Km after 20 mins by fluorescence assay. The gist of the method:
as §2

For another data set, the target named is Caspase-8 (Homo sapiens, UniProt Q14790). The data set is described as follows: Inhibition of human recombinant caspase-8 using Ac-IETD-AMC as substrate at Km after 20 mins by fluorescence assay. The gist of the method:
as §2

Data set [9] addresses T1, Caspase-1. Nature of the data set: Inhibition of caspase-1 in human monocyte-derived macrophages assessed as decrease in LPS-induced IL-1beta secretion after 24 hrs by sandwich immunoassay. The gist of the method:
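Cryopreserved human peripheral blood monocytes are cultured 10 days at 37 °C in RPMI with 10% heat-inactivated FBS and 100 ng/mL GM-CSF to give M1 macrophages. Cells are then stimulated with LPS 10 µg/mL plus IFNγ 20 ng/mL and treated with compound serial dilutions (10000–0.04 nM, 0.1% DMSO).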

Data set [10] is described as follows: Cmax in mouse dermis at 0.1 umol/cm'2 administered topically. The class given is ADME, tissue-based. Conditions: topical or ocular. The gist of the method:
(§3)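 Mouse PK after one topical application of 0.1 μmol/cm², given as a 10 mM solution in PG/EtOH 3/7. Cmax is reported in μM for dermis and for plasma.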

Data set [11] can be described thus: Cmax in mouse plasma at 0.1 umol/cm'2 administered topically. Conditions: topical or ocular. The gist of the method:
as §3

The nature of data set [12]: Drug uptake in human dermis at 0.2 umol/cm'2 administered topically. The class given is ADME, tissue-based. The settings on record: topical_or_ocular, read-out: Drug uptake. A digest of the protocol:
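Cryogenically preserved human skin explant given one topical application of 0.2 μmol/cm² from a 40 mM PG/EtOH 3/7 solution. Dermis concentration is reported in μM.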

Data set [13] in a line: Intrinsic clearance in human hepatocytes assessed per 10^6 cells. The class given is ADME, cell-based, Hepatocyte. Conditions: read-out: CLH.

Sequence of Caspase-8 (Q14790 217-374 limits assumed): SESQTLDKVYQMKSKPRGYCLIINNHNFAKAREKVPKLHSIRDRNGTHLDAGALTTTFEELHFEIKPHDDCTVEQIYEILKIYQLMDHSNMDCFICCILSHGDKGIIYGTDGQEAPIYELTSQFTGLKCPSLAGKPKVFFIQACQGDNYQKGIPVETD
Sequence of Caspase-8 (Q14790 385-479 limits assumed): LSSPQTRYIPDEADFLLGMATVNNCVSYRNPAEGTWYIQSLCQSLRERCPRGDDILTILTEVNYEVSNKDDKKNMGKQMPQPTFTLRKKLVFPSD

The chromatographic logD is a lipophilicity value derived from retention on a column. The solubility is the concentration that dissolves in the medium under given conditions. Low readings indicate a poorly soluble substance, high ones a readily soluble substance. Broadly, the IC50 is the concentration that gives 50% inhibition. In data set [1], `Cc1cc(Nc2ccc3ccccc3c2)ccc1C(=O)Nc1cn(C(C)C)c(=O)n(C2(C(=O)N[C@H]3CC(=O)OC(O)C3)CC2)c1=O` (stereo partly specified) yielded a chromatographic logD of 3.4. The solubility at 24 h in data set [2] was 63 µM (≈ 39.4 µg/mL). Also, on Caspase-1 [3], the IC50 was 360 nM. Moreover, the remaining at 2016 h in [4] amounted to 88%. In addition, in data set [5], the CL turned out to be 3.5 uL/min/mg protein. The Activity entry in [6] is “Non-Toxic”.
As usually defined, the Cmax is the maximum level reached in the sampled fluid or tissue. For the molecule `Cc1cc(Nc2ccc3ccccc3c2)ccc1C(=O)Nc1cn(C(C)C)c(=O)n(C2(C(=O)N[C@H]3CC(=O)OC3O)CC2)c1=O` (stereo partly specified), the IC50 was 9.8 nM on Caspase-1 [7]; 38 nM on Caspase-1 [3]; above 10000 nM on Caspase-3; 2980 nM on Caspase-5; above 10000 nM on Caspase-6; above 10000 nM at Caspase-7. Besides, the IC50 is above 10000 nM on Caspase-8 and 160 nM at Caspase-1 [9]. This molecule showed a chromatographic logD in data set [1] of 3.7. In addition, the remaining at 2191.5 h in data set [8] worked out at 100%. Further, the Activity entry in [6] is reported as “Non-Toxic”. Besides, the results for the Cmax in data set [10] and in [11] were 4.2 µM and 0.0013 µM, respectively. The concentration in [12] came to 4.5 µM. The hepatocyte CLint in data set [13] was found to be 9.8 µL/min/1e6 cells.
